The record followed here is ChEMBL document CHEMBL4732074, “Design and synthesis of novel fluorescently labeled analogs of vemurafenib targeting MKK4” (Eur J Med Chem, 2021).

The first test addresses T1, Dual specificity mitogen-activated protein kinase kinase 4 (Homo sapiens) (UniProt P45985).
T1 sequence (whole entry): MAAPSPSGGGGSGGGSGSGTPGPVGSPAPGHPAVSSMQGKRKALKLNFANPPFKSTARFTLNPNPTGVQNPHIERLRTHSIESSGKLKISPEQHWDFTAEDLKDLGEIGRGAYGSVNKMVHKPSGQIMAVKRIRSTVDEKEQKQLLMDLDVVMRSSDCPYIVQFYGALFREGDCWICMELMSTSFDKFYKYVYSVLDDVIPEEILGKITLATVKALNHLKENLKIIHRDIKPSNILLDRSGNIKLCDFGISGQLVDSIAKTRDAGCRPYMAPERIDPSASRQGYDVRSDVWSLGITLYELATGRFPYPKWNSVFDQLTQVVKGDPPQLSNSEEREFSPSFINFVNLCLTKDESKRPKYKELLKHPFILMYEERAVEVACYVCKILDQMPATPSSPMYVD
The experiment in a line: Inhibition of wild-type human partial length MKK4 (S84 to D399 residues) expressed in mammalian expression system assessed as residual activity at 100 nM by KINOMEscan method relative to control. Put shortly:
(§1)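 DiscoverX KINOMEscan binding assay: the compound at 100 nM competes with an immobilised ligand for kinase binding. Read-out is POC (percentage of control), where lower values mean stronger binding.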
Take `CCCS(=O)(=O)Nc1ccc(F)c(C(=O)c2c[nH]c3ncc(-c4ccc(NC(=O)CNC(=O)c5ccc(-c6c7ccc(=[N+](C)C)cc-7oc7cc(N(C)C)ccc67)c(C(=O)[O-])c5)cc4)cc23)c1F`: the Activity turned out to be 11%.
Still for that read-out and setting: to `CCCS(=O)(=O)Nc1ccc(F)c(C(=O)c2c[nH]c3ncc(-c4ccc(NC(=O)CNC(=O)c5ccc(-c6c7ccc(=[N+](C)C)cc-7oc7cc(N(C)C)ccc67)c(C(=O)[O-])c5)nc4)cc23)c1F` belongs 8.4%; to `CCCS(=O)(=O)Nc1ccc(F)c(C(=O)c2ccc3[nH]c4ncc(-c5ccc(C(=O)NCCCCNC(=O)c6ccc(-c7c8ccc(=[N+](C)C)cc-8oc8cc(N(C)C)ccc78)c(C(=O)[O-])c6)cc5)cc4c3c2)c1F`, 4.3%.
Same read-out and setting: to `CCCS(=O)(=O)Nc1ccc(F)c(C(=O)c2ccc3[nH]c4ncc(-c5ccc(C(=O)NCCCNC(=O)c6ccc(-c7c8ccc(=[N+](C)C)cc-8oc8cc(N(C)C)ccc78)c(C(=O)[O-])c6)cc5)cc4c3c2)c1F` belongs 13%; to `CCCS(=O)(=O)Nc1ccc(F)c(C(=O)c2c[nH]c3ncccc23)c1F`, 14%.
On the same count and under the same terms, under `CCCS(=O)(=O)Nc1ccc(F)c(C(=O)c2c[nH]c3ncc(-c4ccc(NC(=O)CNC(=O)OC(C)(C)C)cc4)cc23)c1F` stands 9.2%; under `CCCS(=O)(=O)Nc1ccc(F)c(C(=O)c2ccc3[nH]c4ncc(-c5ccc(C(=O)NCCNC(=O)c6ccc(-c7c8ccc(=[N+](C)C)cc-8oc8cc(N(C)C)ccc78)c(C(=O)[O-])c6)cc5)cc4c3c2)c1F`, 19%; under `CCCS(=O)(=O)Nc1ccc(F)c(C(=O)c2ccc3[nH]c4ncc(-c5ccc(C(=O)NCCCNC(=O)c6ccc(-c7c8ccc(=[N+](C)C)cc-8oc8cc(N(C)C)ccc78)c(C(=O)[O-])c6)nc5)cc4c3c2)c1F`, 4.5%.
In the case of `CN(C)c1ccc2c(-c3ccc(C(=O)NCC(=O)Nc4ccc(-c5cnc6[nH]cc(C(=O)c7c(F)ccc(NS(=O)(=O)Cc8ccccc8)c7F)c6c5)cn4)cc3C(=O)[O-])c3ccc(=[N+](C)C)cc-3oc2c1`, the Activity turned out to be 6.6%.
On the same count and under the same terms, under `CCCS(=O)(=O)Nc1ccc(F)c(C(=O)c2ccc3[nH]c4ncc(-c5ccc(C(=O)NCCCCNC(=O)c6ccc(-c7c8ccc(=[N+](C)C)cc-8oc8cc(N(C)C)ccc78)c(C(=O)[O-])c6)nc5)cc4c3c2)c1F` stands 1.3%; under `CCCS(=O)(=O)Nc1ccc(F)c(C(=O)c2c[nH]c3ncc(-c4ccc(NC(=O)CCCCNC(=O)c5ccc(-c6c7ccc(=[N+](C)C)cc-7oc7cc(N(C)C)ccc67)c(C(=O)[O-])c5)nc4)cc23)c1F`, 57%; under `CCCS(=O)(=O)Nc1ccc(F)c(C(=O)c2ccc3[nH]c4ncc(-c5ccc(C(=O)NCCCCCCNC(=O)c6ccc(-c7c8ccc(=[N+](C)C)cc-8oc8cc(N(C)C)ccc78)c(C(=O)[O-])c6)nc5)cc4c3c2)c1F`, 4.8%.
Regarding `CCCS(=O)(=O)Nc1ccc(F)c(C(=O)c2ccc3[nH]c4ncc(-c5ccc(NC(=O)CNC(=O)c6ccc(-c7c8ccc(=[N+](C)C)cc-8oc8cc(N(C)C)ccc78)c(C(=O)[O-])c6)cc5)cc4c3c2)c1F`, the Activity came out at 13%.
As to `CN(C)c1ccc2c(-c3ccc(C(=O)NCCCCC(=O)Nc4ccc(-c5cnc6[nH]cc(C(=O)c7c(F)ccc(NS(=O)(=O)Cc8ccccc8)c7F)c6c5)cn4)cc3C(=O)[O-])c3ccc(=[N+](C)C)cc-3oc2c1`, the Activity is 13%.
Same read-out and setting: to `CCCS(=O)(=O)Nc1ccc(F)c(C(=O)c2ccc3[nH]c4ncc(-c5cnc(C(=O)NCCCCNC(=O)c6ccc(-c7c8ccc(=[N+](C)C)cc-8oc8cc(N(C)C)ccc78)c(C(=O)[O-])c6)nc5)cc4c3c2)c1F` belongs 9.3%; to `CCCS(=O)(=O)Nc1ccc(F)c(C(=O)c2ccc3[nH]c4ncc(-c5ccc(C(=O)NCCCCCNC(=O)c6ccc(-c7c8ccc(=[N+](C)C)cc-8oc8cc(N(C)C)ccc78)c(C(=O)[O-])c6)cc5)cc4c3c2)c1F`, 32%.
Still for that read-out and setting: to `CCCS(=O)(=O)Nc1ccc(F)c(C(=O)c2ccc3[nH]c4ncc(-c5ccc(C(=O)NCCCCCCNC(=O)c6ccc(-c7c8ccc(=[N+](C)C)cc-8oc8cc(N(C)C)ccc78)c(C(=O)[O-])c6)cc5)cc4c3c2)c1F` belongs 6.6%.

For another test, the target named is T1, Dual specificity mitogen-activated protein kinase kinase 4 (Homo sapiens). The experiment in a line: Inhibition of wild-type human partial length MKK4 (S84 to D399 residues) expressed in mammalian expression system assessed as residual activity at 10 nM by KINOMEscan method relative to control. The method in brief:
(§2)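 KINOMEscan competition binding against an immobilised ligand, run at the lower compound concentrations named in each line. Binding is reported as percentage of control (POC), with low POC indicating high affinity.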
Take `CCCS(=O)(=O)Nc1ccc(F)c(C(=O)c2ccc3[nH]c4ncc(-c5ccc(C(=O)NCCCCNC(=O)c6ccc(-c7c8ccc(=[N+](C)C)cc-8oc8cc(N(C)C)ccc78)c(C(=O)[O-])c6)nc5)cc4c3c2)c1F`: the Activity worked out at 18%.

A further test has the same target. Nature of the test: Inhibition of wild-type human partial length MKK4 (S84 to D399 residues) expressed in mammalian expression system assessed as residual activity at 30 nM by KINOMEscan method relative to control. The method in brief:
as §2
On to `CCCS(=O)(=O)Nc1ccc(F)c(C(=O)c2ccc3[nH]c4ncc(-c5ccc(C(=O)NCCCCNC(=O)c6ccc(-c7c8ccc(=[N+](C)C)cc-8oc8cc(N(C)C)ccc78)c(C(=O)[O-])c6)nc5)cc4c3c2)c1F`, for which the Activity was found to be 4.1%.

The next test deals with Serine/threonine-protein kinase B-raf (Homo sapiens) (UniProt P15056). Nature of the test: Inhibition of BRAF (unknown origin) assessed as assessed as residual activity relative to control. The method in brief: as §1
Sequence of Serine/threonine-protein kinase B-raf (Homo sapiens) (P15056 whole entry): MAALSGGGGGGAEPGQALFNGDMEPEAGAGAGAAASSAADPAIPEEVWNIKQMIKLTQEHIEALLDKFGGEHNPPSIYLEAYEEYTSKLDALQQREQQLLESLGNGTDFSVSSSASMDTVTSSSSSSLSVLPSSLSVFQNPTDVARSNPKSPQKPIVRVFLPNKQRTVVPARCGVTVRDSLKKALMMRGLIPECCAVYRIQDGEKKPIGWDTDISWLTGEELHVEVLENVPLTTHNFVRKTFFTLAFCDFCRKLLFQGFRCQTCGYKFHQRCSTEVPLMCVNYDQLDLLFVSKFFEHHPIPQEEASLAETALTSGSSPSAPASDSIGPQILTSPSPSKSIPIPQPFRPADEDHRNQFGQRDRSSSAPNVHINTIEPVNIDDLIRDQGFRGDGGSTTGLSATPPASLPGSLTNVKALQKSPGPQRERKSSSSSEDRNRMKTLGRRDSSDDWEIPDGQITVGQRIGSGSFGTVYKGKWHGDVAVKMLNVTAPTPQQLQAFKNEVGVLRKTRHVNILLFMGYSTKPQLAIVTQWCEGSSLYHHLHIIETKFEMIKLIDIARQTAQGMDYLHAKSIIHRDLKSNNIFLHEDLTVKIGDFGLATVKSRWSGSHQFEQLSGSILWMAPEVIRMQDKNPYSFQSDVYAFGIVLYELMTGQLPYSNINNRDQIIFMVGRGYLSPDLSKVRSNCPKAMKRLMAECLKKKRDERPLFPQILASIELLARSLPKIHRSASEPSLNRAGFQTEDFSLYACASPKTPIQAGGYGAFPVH
Turning to `CCCS(=O)(=O)Nc1ccc(F)c(C(=O)c2ccc3[nH]c4ncc(-c5ccc(C(=O)NCCCCNC(=O)c6ccc(-c7c8ccc(=[N+](C)C)cc-8oc8cc(N(C)C)ccc78)c(C(=O)[O-])c6)nc5)cc4c3c2)c1F`, the Activity worked out at 92%.
